The compounds below were run on LoxA (assay: LoxA inhibition, manual cuvette assay). Settings: 25 μM inhibitor, 10 μM AA.
Type: biochemical, Pseudomonas aeruginosa

Row | SMILES | single-point screen inhibition percentage, LoxA [%]
1 | Nc1ncnc2c1c(-c1ccc(Oc3ccccc3)cc1)cn2C1CCCC1 [NCGC00015280] | 86
2 | O=c1[nH]c2ccccc2n1C1CCN(CCCC(c2ccc(F)cc2)c2ccc(F)cc2)CC1 [NCGC00015802] | 90
3 | CC/C(=C(\c1ccccc1)c1ccc(OCCN(C)C)cc1)c1ccccc1 [NCGC00024928] | 82
4 | CN[C@H]1CC[C@@H](c2ccc(Cl)c(Cl)c2)c2ccccc21.Cl [NCGC00092386] | 76
5 | COC(=O)[C@H]1[C@H]2C[C@@H]3c4[nH]c5cc(OC)ccc5c4CCN3C[C@H]2C[C@@H](OC(=O)c2cc(OC)c(OC)c(OC)c2)[C@@H]1OC [NCGC00091250] | 69

Same assay, conditions: from single-point screens at 25 μM

Row | SMILES | selectivity for LoxA versus human LOX isozymes
6 | O=c1[nH]c2ccccc2n1C1CCN(CCCC(c2ccc(F)cc2)c2ccc(F)cc2)CC1 [NCGC00015802] | selectivity towards LoxA over 12-LOX, 15-LOX-1, and 15-LOX-2

The compounds below were run against T1, 15-LOX-1 (Homo sapiens, UniProt P16050) (assay: Human LOX isozyme specificity screen, 15-LOX-1). Settings: 25 μM inhibitor, 10 μM AA.
T1 sequence (P16050 1-662): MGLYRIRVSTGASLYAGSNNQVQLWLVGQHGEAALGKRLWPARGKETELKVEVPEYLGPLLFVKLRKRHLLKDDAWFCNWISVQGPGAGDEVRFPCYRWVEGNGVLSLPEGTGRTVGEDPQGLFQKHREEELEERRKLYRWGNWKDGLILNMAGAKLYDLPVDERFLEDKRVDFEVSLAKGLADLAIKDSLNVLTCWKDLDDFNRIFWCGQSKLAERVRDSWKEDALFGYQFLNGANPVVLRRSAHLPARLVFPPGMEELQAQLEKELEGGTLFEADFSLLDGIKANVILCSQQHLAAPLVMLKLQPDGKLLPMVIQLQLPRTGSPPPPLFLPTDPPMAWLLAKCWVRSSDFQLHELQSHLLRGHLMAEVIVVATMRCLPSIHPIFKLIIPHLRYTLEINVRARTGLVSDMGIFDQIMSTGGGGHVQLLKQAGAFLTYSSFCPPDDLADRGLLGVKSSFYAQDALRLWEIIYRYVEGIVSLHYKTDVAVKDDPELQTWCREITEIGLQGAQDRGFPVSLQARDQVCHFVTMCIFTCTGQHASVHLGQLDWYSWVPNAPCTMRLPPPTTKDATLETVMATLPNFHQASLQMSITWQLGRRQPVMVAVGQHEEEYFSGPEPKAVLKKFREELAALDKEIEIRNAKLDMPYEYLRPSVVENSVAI
Type: biochemical

Row | SMILES | single-point screen inhibition percentage, 15-LOX-l [%]
7 | Nc1ncnc2c1c(-c1ccc(Oc3ccccc3)cc1)cn2C1CCCC1 [NCGC00015280] | 51
8 | O=c1[nH]c2ccccc2n1C1CCN(CCCC(c2ccc(F)cc2)c2ccc(F)cc2)CC1 [NCGC00015802] | 69
9 | CC/C(=C(\c1ccccc1)c1ccc(OCCN(C)C)cc1)c1ccccc1 [NCGC00024928] | 73
10 | CN[C@H]1CC[C@@H](c2ccc(Cl)c(Cl)c2)c2ccccc21.Cl [NCGC00092386] | 51
11 | COC(=O)[C@H]1[C@H]2C[C@@H]3c4[nH]c5cc(OC)ccc5c4CCN3C[C@H]2C[C@@H](OC(=O)c2cc(OC)c(OC)c(OC)c2)[C@@H]1OC [NCGC00091250] | 57

The compounds below were run on LoxA (assay: not given). Settings: noncompetitive, LA versus perdeuterated LA.
Type: biochemical, Pseudomonas aeruginosa

Row | SMILES | KIE for Kcat
12 | CCCCC/C=C\C/C=C\CCCCCCCC(=O)O [LA, linoleic acid] | 32 +/− 6

Same assay, conditions: substrate of LoxA, 25 mM HEPES pH 7.0

Row | SMILES | Kcat | Km [µM]
13 | CCCCC/C=C\C/C=C\CCCCCCCC(=O)O [LA, linoleic acid] | 28 (2) s^−1 | 7

These compounds were tested on LoxA (assay: LoxA substrate preference). Settings: initial rate at 10 μM substrate, pH 7.0, relative to AA.
Type: biochemical, Pseudomonas aeruginosa
How it was run: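 His6-tagged LoxA was expressed in E. coli BL21(DE3), purified on Ni-NTA, and dosed by iron content. About 7 nM enzyme started each reaction. Each fatty acid substrate was C18 HPLC-purified and used at 10 μM in 25 mM HEPES pH 7.0 without Triton X-100. Initial rate of conjugated diene formation was followed at 234 nm (ε 25000 M−1cm−1) and expressed relative to the AA rate.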

Row | SMILES | % AA Rate (10 μM)
14 | CCCCC/C=C\C/C=C\CCCCCCCC(=O)O [LA, linoleic acid] | 72(10) %

These compounds were tested against T2, 12-LOX (Homo sapiens, UniProt P18054) (assay: Human LOX isozyme specificity screen, 12-LOX). Settings: 25 μM inhibitor, 10 μM AA.
T2 sequence (P18054 1-663): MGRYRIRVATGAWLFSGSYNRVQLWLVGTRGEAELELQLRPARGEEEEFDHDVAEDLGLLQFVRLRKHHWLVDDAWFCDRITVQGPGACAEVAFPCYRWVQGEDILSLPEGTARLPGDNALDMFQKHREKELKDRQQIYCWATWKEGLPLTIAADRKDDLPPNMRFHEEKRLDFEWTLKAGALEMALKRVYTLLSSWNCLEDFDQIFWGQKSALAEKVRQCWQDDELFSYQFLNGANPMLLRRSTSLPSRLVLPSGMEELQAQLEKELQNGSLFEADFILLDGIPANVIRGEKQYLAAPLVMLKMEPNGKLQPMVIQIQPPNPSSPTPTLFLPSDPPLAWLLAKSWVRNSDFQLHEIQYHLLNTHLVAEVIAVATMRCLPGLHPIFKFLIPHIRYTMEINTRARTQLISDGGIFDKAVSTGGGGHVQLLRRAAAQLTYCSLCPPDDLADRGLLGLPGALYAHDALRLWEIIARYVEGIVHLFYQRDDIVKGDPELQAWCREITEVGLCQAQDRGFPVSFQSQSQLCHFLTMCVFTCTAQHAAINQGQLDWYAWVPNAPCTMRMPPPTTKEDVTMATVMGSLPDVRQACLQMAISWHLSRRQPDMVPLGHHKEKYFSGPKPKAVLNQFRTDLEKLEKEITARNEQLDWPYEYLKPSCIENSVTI
Type: biochemical

Row | SMILES | single-point screen inhibition percentage, 12-LOX [%]
15 | Nc1ncnc2c1c(-c1ccc(Oc3ccccc3)cc1)cn2C1CCCC1 [NCGC00015280] | 38
16 | O=c1[nH]c2ccccc2n1C1CCN(CCCC(c2ccc(F)cc2)c2ccc(F)cc2)CC1 [NCGC00015802] | 50
17 | CC/C(=C(\c1ccccc1)c1ccc(OCCN(C)C)cc1)c1ccccc1 [NCGC00024928] | 39
18 | CN[C@H]1CC[C@@H](c2ccc(Cl)c(Cl)c2)c2ccccc21.Cl [NCGC00092386] | 26
19 | COC(=O)[C@H]1[C@H]2C[C@@H]3c4[nH]c5cc(OC)ccc5c4CCN3C[C@H]2C[C@@H](OC(=O)c2cc(OC)c(OC)c(OC)c2)[C@@H]1OC [NCGC00091250] | 23

The compounds below were run against T3, 15-LOX-2 (Homo sapiens, UniProt O15296) (assay: Human LOX isozyme specificity screen, 15-LOX-2). Settings: 25 μM inhibitor, 10 μM AA.
T3 sequence (O15296 1-676): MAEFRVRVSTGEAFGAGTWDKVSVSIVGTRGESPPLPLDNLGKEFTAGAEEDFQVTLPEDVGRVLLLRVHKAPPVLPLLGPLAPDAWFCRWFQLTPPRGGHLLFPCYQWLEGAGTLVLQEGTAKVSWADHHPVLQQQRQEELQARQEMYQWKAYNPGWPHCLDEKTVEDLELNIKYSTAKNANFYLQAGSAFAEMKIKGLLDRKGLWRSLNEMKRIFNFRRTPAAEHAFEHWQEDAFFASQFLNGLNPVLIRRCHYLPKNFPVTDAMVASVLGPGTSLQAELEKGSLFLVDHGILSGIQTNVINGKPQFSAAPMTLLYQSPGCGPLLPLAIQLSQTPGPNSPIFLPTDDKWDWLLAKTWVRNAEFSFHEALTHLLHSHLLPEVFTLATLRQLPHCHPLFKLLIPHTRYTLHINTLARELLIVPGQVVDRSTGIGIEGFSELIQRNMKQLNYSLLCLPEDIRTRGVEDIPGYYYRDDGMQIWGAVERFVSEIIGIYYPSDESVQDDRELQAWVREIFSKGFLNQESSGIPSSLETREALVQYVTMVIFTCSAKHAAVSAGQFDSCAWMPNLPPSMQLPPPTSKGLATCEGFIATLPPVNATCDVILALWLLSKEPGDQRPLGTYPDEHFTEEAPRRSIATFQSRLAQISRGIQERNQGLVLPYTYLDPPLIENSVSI
Type: biochemical

Row | SMILES | single-point screen inhibition percentage, 15-LOX-2 [%]
20 | Nc1ncnc2c1c(-c1ccc(Oc3ccccc3)cc1)cn2C1CCCC1 [NCGC00015280] | 0
21 | O=c1[nH]c2ccccc2n1C1CCN(CCCC(c2ccc(F)cc2)c2ccc(F)cc2)CC1 [NCGC00015802] | 16
22 | CC/C(=C(\c1ccccc1)c1ccc(OCCN(C)C)cc1)c1ccccc1 [NCGC00024928] | 8
23 | CN[C@H]1CC[C@@H](c2ccc(Cl)c(Cl)c2)c2ccccc21.Cl [NCGC00092386] | 5
24 | COC(=O)[C@H]1[C@H]2C[C@@H]3c4[nH]c5cc(OC)ccc5c4CCN3C[C@H]2C[C@@H](OC(=O)c2cc(OC)c(OC)c(OC)c2)[C@@H]1OC [NCGC00091250] | 5

The compounds below were run against T4, 5-LOX (Homo sapiens, UniProt P09917) (assay: Human LOX isozyme specificity screen, 5-LOX). Settings: 25 μM inhibitor, 10 μM AA.
T4 sequence (P09917 1-674): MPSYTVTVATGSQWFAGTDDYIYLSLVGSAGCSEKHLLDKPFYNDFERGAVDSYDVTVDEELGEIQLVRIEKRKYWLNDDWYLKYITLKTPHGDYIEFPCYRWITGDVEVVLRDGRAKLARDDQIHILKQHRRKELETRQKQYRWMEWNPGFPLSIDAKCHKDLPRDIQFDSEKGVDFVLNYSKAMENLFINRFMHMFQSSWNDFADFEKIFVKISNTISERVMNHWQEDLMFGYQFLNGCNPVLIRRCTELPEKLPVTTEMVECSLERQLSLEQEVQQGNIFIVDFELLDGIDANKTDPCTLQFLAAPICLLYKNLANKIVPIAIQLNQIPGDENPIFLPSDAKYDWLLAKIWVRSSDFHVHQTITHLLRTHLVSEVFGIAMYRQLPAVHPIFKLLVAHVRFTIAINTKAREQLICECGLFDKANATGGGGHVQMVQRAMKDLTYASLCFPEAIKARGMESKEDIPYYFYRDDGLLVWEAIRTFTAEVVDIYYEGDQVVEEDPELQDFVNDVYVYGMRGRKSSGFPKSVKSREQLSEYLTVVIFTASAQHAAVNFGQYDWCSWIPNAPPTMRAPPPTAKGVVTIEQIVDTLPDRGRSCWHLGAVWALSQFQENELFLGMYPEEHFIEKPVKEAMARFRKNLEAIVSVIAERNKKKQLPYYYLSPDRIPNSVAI
Type: biochemical

Row | SMILES | single-point screen inhibition percentage, 5-LOX [%]
25 | Nc1ncnc2c1c(-c1ccc(Oc3ccccc3)cc1)cn2C1CCCC1 [NCGC00015280] | 42
26 | O=c1[nH]c2ccccc2n1C1CCN(CCCC(c2ccc(F)cc2)c2ccc(F)cc2)CC1 [NCGC00015802] | 80
27 | CC/C(=C(\c1ccccc1)c1ccc(OCCN(C)C)cc1)c1ccccc1 [NCGC00024928] | 79
28 | CN[C@H]1CC[C@@H](c2ccc(Cl)c(Cl)c2)c2ccccc21.Cl [NCGC00092386] | 83
29 | COC(=O)[C@H]1[C@H]2C[C@@H]3c4[nH]c5cc(OC)ccc5c4CCN3C[C@H]2C[C@@H](OC(=O)c2cc(OC)c(OC)c(OC)c2)[C@@H]1OC [NCGC00091250] | 37

— paper PMC7249612 (Biochemistry, 2016)
